Experiment [1] can be described thus: thallium flux activation in parental CHO cells, counter-screen for KCNQ1 potentiator project (AID 493006). To be noted: parental CHO-K1 cells, FluxOR thallium flux, at 10 µM; active compounds read high. The essentials:
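Test system: parental CHO-K1 cells, FluxOR dye-loaded / Probe or stimulus: potassium plus thallium depolarizing stimulus, 5x stock 12.5 mM K2SO4, Tl2SO4 / Timing: overnight 37 °C plating, 90 min dye, 20 min dark compound / Measured by: kinetic thallium-flux fluorescence / Read-out: max-minus-min fluorescence over baseline, percent of buffer-to-R-L3 span / Benchmarks: buffer and R-L3 controls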
Background: Counterscreens check selectivity or assay interference.

The target in experiment [2] is Potassium voltage-gated channel subfamily KQT member 1 (Homo sapiens) (UniProt P51787). Description: KCNQ1 potassium channel potentiators, confirmation, FluxOR thallium flux, CHO cells, duplicates (AID 493007;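 active = potentiation averaged over duplicate wells exceeding buffer-only control mean by more than 3 SD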;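 for outcome: cells depolarized by a potassium plus thallium sulfate stimulus after compound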;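 for potentiation: 0% = buffer-only wells and 100% = R-L3 activator control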). To be noted: KCNQ1 cell line, FluxOR thallium flux fluorescence, at 10 µM; active compounds read high, % of reference activator effect, buffer zero. Summed up: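 Assay system: CHO cells carrying KCNQ1 | Controls: Buffer and R-L3 controls | Schedule: FluxOR dye loading 90 min, compound exposure 20 min, room temperature | Read-out: Baseline-normalized fluorescence change, percent of buffer-to-R-L3 range | Replicates: Each compound tested in duplicate | Technique: Kinetic thallium influx fluorescence with FluxOR dye, 10 s baseline, 110 s post-stimulus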
Chain of Potassium voltage-gated channel subfamily KQT member 1 (Homo sapiens) (P51787 whole entry, looked up): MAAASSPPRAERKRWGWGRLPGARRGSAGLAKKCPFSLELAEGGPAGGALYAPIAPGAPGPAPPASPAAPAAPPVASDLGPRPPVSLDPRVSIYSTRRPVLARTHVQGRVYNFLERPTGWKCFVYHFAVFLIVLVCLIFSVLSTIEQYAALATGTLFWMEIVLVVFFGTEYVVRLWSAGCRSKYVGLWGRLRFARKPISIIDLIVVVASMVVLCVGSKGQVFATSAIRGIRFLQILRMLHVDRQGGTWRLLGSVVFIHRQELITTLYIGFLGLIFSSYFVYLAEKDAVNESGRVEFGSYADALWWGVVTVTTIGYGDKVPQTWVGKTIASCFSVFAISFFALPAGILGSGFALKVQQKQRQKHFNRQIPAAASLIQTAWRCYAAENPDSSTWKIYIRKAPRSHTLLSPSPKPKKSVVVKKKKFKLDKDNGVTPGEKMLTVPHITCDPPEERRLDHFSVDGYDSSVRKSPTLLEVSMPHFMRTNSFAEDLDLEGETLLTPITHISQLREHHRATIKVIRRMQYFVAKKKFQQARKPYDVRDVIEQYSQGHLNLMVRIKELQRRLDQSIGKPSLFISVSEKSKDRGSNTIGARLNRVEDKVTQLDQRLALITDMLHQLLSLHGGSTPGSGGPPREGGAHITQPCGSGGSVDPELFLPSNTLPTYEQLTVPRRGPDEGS

Experiment [3] addresses Potassium voltage-gated channel subfamily KQT member 2 (Rattus norvegicus) (UniProt O88943). Put plainly: rat KCNQ2 channel potentiation, selectivity assay for KCNQ1 potentiator project, KCNQ2-CHO-K1 cells (AID 493009;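 active = mean duplicate potentiation above the buffer control mean plus 5 SD of buffer wells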;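 note: assay conditions were tuned for KCNQ1 rather than KCNQ2 modulators; signal is max minus min fluorescence divided by baseline after thallium stimulus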). To be noted: FluxOR thallium flux fluorescence, at 10 µM; active compounds read high, scaled: buffer 0, activator control 100.
For experiment [4], the target named is Potassium voltage-gated channel subfamily KQT member 1 (Homo sapiens) (UniProt P51787). Put plainly: KCNQ1 channel current potentiators, confirmation, orthogonal assay for KCNQ1 potentiator project, IonWorks patch clamp, KCNQ1-CHO cells (AID 493184;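 active = current rise at least 3 SD above the untreated control mean in each of two repeat wells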). To be noted: automated patch clamp current, at 10 µM; active compounds read high. The essentials:
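Material: KCNQ1-expressing CHO cells; doses: 10 µM final, single point; probe or stimulus: voltage step from -90 mV holding to +40 mV, 2,000 ms; signal: automated voltage clamp, amphotericin B perforated patch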
A general note: The patch-clamp technique gives a direct electrical read-out from membranes.

The source made the active and inactive calls.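 Rule for the calls, unless noted: active = duplicate-averaged activation above buffer control mean plus 5 SD of those controls; inactive = the rest.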

Chain of Potassium voltage-gated channel subfamily KQT member 2 (Rattus norvegicus) (O88943 whole entry, looked up): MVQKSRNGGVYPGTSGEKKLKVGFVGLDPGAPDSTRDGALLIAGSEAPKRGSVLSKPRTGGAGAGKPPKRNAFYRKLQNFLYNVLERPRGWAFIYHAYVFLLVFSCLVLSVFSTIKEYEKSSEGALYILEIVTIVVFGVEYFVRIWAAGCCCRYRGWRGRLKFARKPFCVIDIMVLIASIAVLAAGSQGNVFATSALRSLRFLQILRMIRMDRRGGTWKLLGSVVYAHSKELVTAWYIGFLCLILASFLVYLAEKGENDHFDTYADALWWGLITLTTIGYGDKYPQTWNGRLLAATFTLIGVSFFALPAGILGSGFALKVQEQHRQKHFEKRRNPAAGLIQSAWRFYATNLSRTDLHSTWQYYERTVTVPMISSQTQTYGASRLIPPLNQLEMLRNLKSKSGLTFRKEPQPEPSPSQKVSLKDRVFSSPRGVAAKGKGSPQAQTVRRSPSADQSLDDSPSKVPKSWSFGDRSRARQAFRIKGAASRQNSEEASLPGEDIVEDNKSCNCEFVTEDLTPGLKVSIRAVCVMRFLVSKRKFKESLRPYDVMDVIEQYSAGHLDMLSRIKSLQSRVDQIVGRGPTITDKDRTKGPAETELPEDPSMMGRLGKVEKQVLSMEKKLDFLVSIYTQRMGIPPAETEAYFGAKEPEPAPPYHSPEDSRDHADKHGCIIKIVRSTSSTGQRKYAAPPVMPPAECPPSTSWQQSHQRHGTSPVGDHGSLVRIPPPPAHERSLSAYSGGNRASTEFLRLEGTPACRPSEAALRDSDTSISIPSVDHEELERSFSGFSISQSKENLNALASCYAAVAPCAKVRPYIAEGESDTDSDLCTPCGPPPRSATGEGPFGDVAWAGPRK

For `CN1C(=O)NC(c2ccc(O)cc2)C(C(=O)c2cccs2)C1(O)C(F)(F)F` (configuration not stated), the outcome in experiment [1], in experiment [2], in experiment [3] and in experiment [4] was inactive.

Take `CSc1nc(Nc2ccc(Cl)cc2)c(C#N)c(=O)[nH]1`: the outcome in experiment [1], in experiment [2], in experiment [3] and in experiment [4] was inactive.

Regarding `O=C(NC(=S)Nc1ccccc1N1CCCC1)c1ccc([N+](=O)[O-])cc1`, in experiment [1], the activation was 161% (active). In addition, the potentiation in experiment [2] is 100% (active); in experiment [3] it was 218% (active). Also, in experiment [4], the outcome was inactive.

With `COc1ccc(C(=O)O/N=C(\N)Cc2ccc(Cl)cc2)cc1OC`, the outcome in experiment [1], in experiment [2], in experiment [3] and in experiment [4] was inactive.

Regarding `Cc1ccc2nc(SCC(=O)N3CCN(C(=O)c4ccco4)CC3)[nH]c2c1`, the outcome in experiment [1], in experiment [2], in experiment [3] and in experiment [4] was inactive.

Regarding `O=C1c2ccccc2NC(c2ccc(-c3cccc(Cl)c3)o2)N1O` (configuration not stated), the outcome in experiment [1], in experiment [2], in experiment [3] and in experiment [4] was inactive.

Consider `CCOC(=O)C(=NCC1CCCO1)NNc1ccccc1Cl` (configuration not stated), for which the result in experiment [1], in experiment [2], in experiment [3] and in experiment [4] was inactive.

For the compound `Cc1ccc(NC2=C(NC(=O)c3ccccc3)C(=O)c3ccccc3C2=O)cc1Cl`, the outcome in experiment [1], in experiment [2], in experiment [3] and in experiment [4] was inactive.

As to `O=C(Nc1ccc(C(=O)O)cc1)/C(=C\c1ccc2c(c1)OCO2)NC(=O)c1ccc(Br)cc1`, the outcome in experiment [1], in experiment [2], in experiment [3] and in experiment [4] was inactive.

For `Cc1ccc(C(C(=O)NC2CCCCC2)N(Cc2cccnc2)C(=O)C2COc3ccccc3O2)o1` (configuration not stated), the result in experiment [1], in experiment [2], in experiment [3] and in experiment [4] was inactive.

Regarding `CC(C)(C)c1ccc2c(c1)OC(C(=O)N/N=C\c1ccccn1)CO2` (configuration not stated), the outcome in experiment [1], in experiment [2], in experiment [3] and in experiment [4] was inactive.

As to `Cc1cccn2c(=O)nc(SCC(=O)N3N=C(c4cccs4)CC3c3ccc(F)cc3)nc12` (configuration not stated), the result in experiment [1], in experiment [2], in experiment [3] and in experiment [4] was inactive.

Consider `O=C(NC(=S)Nc1ccccc1N1CCOCC1)c1sc2ccccc2c1Cl`, for which the result in experiment [1], in experiment [3] and in experiment [4] was inactive. For the same compound, in experiment [2], the potentiation was 34% (active).

For `O=C(Nc1ccccc1OC(F)F)c1ccc(F)cc1`, the result in experiment [1], in experiment [2], in experiment [3] and in experiment [4] was inactive.

As to `O=C(CSc1ccc2ccccc2n1)Nc1ccc(N2CCOCC2)cc1`, the outcome in experiment [1], in experiment [2], in experiment [3] and in experiment [4] was inactive.

In the case of `C/C(=N\NC(=S)Nc1cccc(C)c1)c1ccco1`, the result in experiment [1] and in experiment [4] was inactive. In addition, the potentiation in experiment [2] is 35% (active); in experiment [3] it was 166% (active).

On to `Cc1ccnc(NC(=S)NC(=O)c2cncc(Br)c2)c1`, for which the result in experiment [1], in experiment [2], in experiment [3] and in experiment [4] was inactive.

Consider `CCOc1ccccc1C1CC(=O)Nc2cc3c(cc21)OCCO3` (configuration not stated), for which the result in experiment [1], in experiment [2], in experiment [3] and in experiment [4] was inactive.

On to `Cc1cc(C)nc(NC(=O)/C=C/c2ccccc2Cl)n1`, for which the outcome in experiment [1], in experiment [2], in experiment [3] and in experiment [4] was inactive.

In the case of `COc1ccccc1C(=O)NNC(=O)C(=O)NC1CCCCC1`, in experiment [1], the activation was 262% (active). For the same compound, the potentiation is 67.5% (active) in experiment [2] and 262% (active) in experiment [3]. The result in experiment [4] was inactive.

Consider `N#Cc1ccc(-c2nc3ccc(Br)cc3c(=O)n2O)cc1`, for which the activation in experiment [1] was 300% (active). In addition, the potentiation is 120% (active) in experiment [2] and 354% (active) in experiment [3]. In experiment [4], the result was inactive.

As to `CCN(C(=O)COC(=O)C(Cc1ccccc1)N1C(=O)c2ccccc2C1=O)C1CCS(=O)(=O)C1` (configuration not stated), the result in experiment [1], in experiment [2], in experiment [3] and in experiment [4] was inactive.

`CC1(c2ccc(OC(F)F)cc2)NC(=O)N(CC(=O)Nc2ccc(OC(F)F)cc2)C1=O` (configuration not stated): the outcome in experiment [1], in experiment [2], in experiment [3] and in experiment [4] was inactive.

Take `CC(C)c1ccc(OCC(=O)NNC(=S)NC(=O)c2ccco2)c(Br)c1`: the activation in experiment [1] was 154% (active). In addition, the potentiation in experiment [2] is 68.5% (active); in experiment [3] it was 232% (active). Besides, the outcome in experiment [4] was inactive.

With `O=C1CN(C(=O)CSc2nc3cc(Cl)ccc3c(=O)n2Cc2ccccc2)c2ccccc2N1`, the result in experiment [1], in experiment [3] and in experiment [4] was inactive. Also, in experiment [2], the potentiation was 22.5% (active).

In the case of `COc1ccccc1-n1cnc2cc(NCc3ccco3)ccc21`, the result in experiment [1], in experiment [3] and in experiment [4] was inactive. In experiment [2], the potentiation was 34.5% (active).

As to `O=C(N/N=C/c1ccccn1)c1cc(Br)ccc1O`, the activation in experiment [1] is 147% (active). The potentiation is 24% (active) in experiment [2] and 182% (active) in experiment [3]. Further, the outcome in experiment [4] was inactive.

With `CCNC(=S)Nc1scc(-c2ccccc2)c1C(=O)OCC`, in experiment [1], the activation was 254% (active). The potentiation in experiment [2] is 44% (active); in experiment [3], 214% (active). The outcome in experiment [4] was inactive.

For the origin of these results see PubChem BioAssay.
